# Test results from ChEMBL document CHEMBL2434864, “Synthesis and biological evaluation of phenyl substituted polyoxygenated xanthone derivatives as anti-hepatoma agents” (Eur J Med Chem, 2013).
# Key:
# [1] = Growth inhibition of human QGY7703 cells at 10 uM after 48 hrs by CCK-8 assay relative to control; format: functional; conditions: QGY-7703, 48 h, read-out: GI
# Outline: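 QGY-7703 cells were kept in 1640 medium with 10% FBS and penicillin/streptomycin at 37 °C, 5% CO2, then seeded at 2×10^5 cells/well for 24 h. They were treated once at 10 μM for 48 h, followed by CCK-8 for 3 h and A450. Values are percentage inhibition relative to untreated control cells.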
# [2] = test system: SMMC-7721; test: Cytotoxicity against human SMMC7721 cells after 48 hrs by CCK-8 assay; format: functional, cell-based; conditions: SMMC-7721, 48 h
# Outline: (§1)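 Cells grown at 37 °C, 5% CO2 in medium with 10% FBS and penicillin/streptomycin: HepG-2 in MEM; QGY-7703, SMMC-7721 and QSG-7701 in 1640 medium. Seeded at 2×10^5 cells/well for 24 h, then exposed to varying compound concentrations or 1% DMSO vehicle for 48 h. CCK-8 added for 3 h more, absorbance read at 450 nm.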
# [3] = Cytotoxicity against human QSG7701 cells after 48 hrs by CCK-8 assay; format: cell-based; conditions: QSG7701, 48 h; outline: as §1
# [4] = test system: HepG2; test: Cytotoxicity against human HepG2 cells after 48 hrs by CCK-8 assay; format: functional, cell-based; conditions: HepG2, 48 h; outline: as §1
# [5] = Cytotoxicity against human QGY7703 cells after 48 hrs by CCK-8 assay; format: functional, cell-based; conditions: QGY-7703, 48 h; outline: as §1
# [6] = test system: QGY-7703; test: Induction of apoptosis in human QGY7703 cells assessed as early apoptotic cells at 15 uM after 48 hrs by Annexin V-FITC/propidium iodide staining-based flow cytometric analysis (reference value: 2.63%); format: functional
# Outline: (§2)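 QGY-7703 cells were seeded at 5×10^5 cells/mL for 24 h, then given 3.75, 7.5, 15 or 30 μM, or DMSO control, for 48 h. Floating and trypsinized adherent cells were pooled, washed twice in cold PBS and resuspended in binding buffer. They were stained with annexin V-FITC/PI for 15 min at room temperature in the dark and analysed by flow cytometry. Mean ± SD of three independent experiments.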
# [7] = test system: QGY-7703; test: Induction of apoptosis in human QGY7703 cells assessed as early apoptotic cells at 30 uM after 48 hrs by Annexin V-FITC/propidium iodide staining-based flow cytometric analysis (reference value: 2.63%); format: functional; outline: as §2
# [8] = test system: QGY-7703; test: Induction of apoptosis in human QGY7703 cells assessed as early apoptotic cells at 7.5 uM after 48 hrs by Annexin V-FITC/propidium iodide staining-based flow cytometric analysis (reference value: 2.63%); format: functional; outline: as §2
# [9] = test system: QGY-7703; test: Induction of apoptosis in human QGY7703 cells assessed as late apoptotic cells at 30 uM after 48 hrs by Annexin V-FITC/propidium iodide staining-based flow cytometric analysis (reference value: 4.25%); format: functional; outline: as §2
# [10] = test system: QGY-7703; test: Induction of apoptosis in human QGY7703 cells assessed as late apoptotic cells at 15 uM after 48 hrs by Annexin V-FITC/propidium iodide staining-based flow cytometric analysis (reference value: 4.25%); format: functional; outline: as §2
# [11] = test system: QGY-7703; test: Induction of apoptosis in human QGY7703 cells assessed as late apoptotic cells at 7.5 uM after 48 hrs by Annexin V-FITC/propidium iodide staining-based flow cytometric analysis (reference value: 4.25%); format: functional; outline: as §2
# [12] = test system: QGY-7703; test: Induction of apoptosis in human QGY7703 cells assessed as late apoptotic cells at 3.75 uM after 48 hrs by Annexin V-FITC/propidium iodide staining-based flow cytometric analysis (reference value: 4.25%); format: functional; outline: as §2
# [13] = test system: QGY-7703; test: Induction of apoptosis in human QGY7703 cells assessed as early apoptotic cells at 3.75 uM after 48 hrs by Annexin V-FITC/propidium iodide staining-based flow cytometric analysis (reference value: 2.63%); format: functional; outline: as §2
Compound,inhibition of growth at 10 µM [1],IC50 [2],IC50 [3],IC50 [4],IC50 [5],further results
COc1ccc2c(=O)c3c(OC)cc(OC)c(-c4cc(C(F)(F)F)cc(C(F)(F)F)c4)c3oc2c1OC,14.2%,–,–,–,–,–
COc1ccc2c(=O)c3c(OC)cc(OC)c(-c4ccc(C)cc4)c3oc2c1OC,68.1%,3.15 µM,66.3 µM,24.6 µM,14.1 µM,–
COc1ccc2c(=O)c3c(OC)cc(OC)c(-c4ccc(C(F)(F)F)cc4)c3oc2c1OC,5.23%,–,–,–,–,–
COc1ccc2c(=O)c3c(OC)cc(OC)c(-c4cc(F)cc(F)c4)c3oc2c1OC,11.2%,–,–,–,–,–
COc1ccc2c(=O)c3c(OC)cc(OC)c(-c4cccc(C#N)c4)c3oc2c1OC,-4.17%,–,–,–,–,–
COc1ccc2c(=O)c3c(OC)cc(OC)c(-c4ccc(C(C)C)cc4)c3oc2c1OC,52.7%,20.1 µM,> 100 µM,32.5 µM,26.1 µM,–
COc1ccc2c(=O)c3c(OC)cc(OC)c(-c4cccc(F)c4)c3oc2c1OC,35.2%,–,–,–,–,–
COc1ccc2c(=O)c3c(OC)cc(OC)c(-c4ccccc4OC(F)(F)F)c3oc2c1OC,33%,–,–,–,–,–
COc1ccc2c(=O)c3c(OC)cc(OC)c(-c4ccc(C(C)=O)cc4)c3oc2c1OC,13.2%,–,–,–,–,–
COc1ccc2c(=O)c3c(OC)cc(OC)c(-c4cccc(C=O)c4)c3oc2c1OC,13%,–,–,–,–,–
COc1ccc2c(=O)c3c(OC)cc(OC)c(-c4ccc(OC(F)(F)F)cc4)c3oc2c1OC,0.53%,–,–,–,–,–
CCc1ccc(-c2c(OC)cc(OC)c3c(=O)c4ccc(OC)c(OC)c4oc23)cc1,77.1%,16.4 µM,69.2 µM,28 µM,22.6 µM,–
COc1ccc2c(=O)c3c(OC)cc(OC)c(-c4cccc(C(F)(F)F)c4)c3oc2c1OC,30%,–,–,–,–,–
O=c1[nH]cc(F)c(=O)[nH]1 [FLUOROURACIL],–,14.6 µM,0.6 µM,12.5 µM,15.7 µM,–
COc1ccc2c(=O)c3c(OC)cc(OC)c(-c4cccnc4)c3oc2c1OC,18%,–,–,–,–,–
COc1ccc2c(=O)c3c(OC)cc(OC)c(-c4ccc(C(C)(C)C)cc4)c3oc2c1OC,56.3%,18.2 µM,> 100 µM,39.2 µM,33.1 µM,–
COc1ccc2c(=O)c3c(OC)cc(OC)c(-c4ccc(F)cc4)c3oc2c1OC,13.9%,–,–,–,–,–
COc1ccc2c(=O)c3c(OC)cc(OC)c(-c4ccc(C=O)cc4)c3oc2c1OC,19.7%,–,–,–,–,–
COc1ccc2c(=O)c3c(OC)cc(OC)c(-c4ccc(S(C)(=O)=O)cc4)c3oc2c1OC,1.59%,–,–,–,–,–
COc1ccc2c(=O)c3c(OC)cc(OC)c(-c4cccc(C)c4)c3oc2c1OC,51.4%,14.8 µM,> 100 µM,5 µM,13.3 µM,–
COc1cc(OC)cc(-c2c(OC)cc(OC)c3c(=O)c4ccc(OC)c(OC)c4oc23)c1,58%,31.5 µM,33.1 µM,45 µM,31.9 µM,–
COc1cc(OC)c2c(=O)c3ccc(OC)c(OC)c3oc2c1,14.1%,–,–,–,–,–
COc1ccc2c(=O)c3c(OC)cc(OC)c(-c4ccccc4)c3oc2c1OC,66.5%,7.5 µM,> 100 µM,19.2 µM,6.27 µM,Activity [6]: 10.58%; Activity [7]: 15.81%; Activity [8]: 8.63%; Activity [9]: 23.27%; Activity [10]: 18.82%; Activity [11]: 12.12%; Activity [12]: 4.6%; Activity [13]: 2.61%
COc1ccc2c(=O)c3c(OC)cc(OC)c(-c4cc(F)ccc4F)c3oc2c1OC,17.4%,–,–,–,–,–
COc1ccc2c(=O)c3c(OC)cc(OC)c(-c4ccc(C#N)cc4)c3oc2c1OC,-1.84%,–,–,–,–,–
COc1cccc(-c2c(OC)cc(OC)c3c(=O)c4ccc(OC)c(OC)c4oc23)c1,55.2%,10.6 µM,48.1 µM,28.7 µM,11.9 µM,–
COc1ccc2c(=O)c3c(OC)cc(OC)c(-c4ccccc4F)c3oc2c1OC,52.4%,26.8 µM,20.7 µM,48.9 µM,39.6 µM,–
COC(=O)c1ccc(-c2c(OC)cc(OC)c3c(=O)c4ccc(OC)c(OC)c4oc23)cc1,-5.48%,–,–,–,–,–
COc1ccc2c(=O)c3c(OC)cc(OC)c(-c4cc(C)ccc4C)c3oc2c1OC,54.3%,17 µM,90.7 µM,28.6 µM,24.6 µM,–
COc1ccc2c(=O)c3c(OC)cc(OC)c(-c4ccc(F)c(F)c4)c3oc2c1OC,5.85%,–,–,–,–,–
